Measured values: PubChem BioAssay AID1385 (PCMD, 2008)
Out of some 200,000 compounds screened, about 170 (0.085%) were called active.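 The calls were made as follows: active = inhibition above 40% at the single screening dose; inactive = the rest.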 The list comes from a sample in which actives are over-represented; it also holds similar structures and randomly drawn compounds.

target: DNA repair protein RAD51 homolog 1 (Homo sapiens) (UniProt Q06609); assay: blockers of RAD51-mediated homologous recombination – biochemical, fluorescence, primary screen (AID 1385); conditions: hRad51 DNA strand exchange, fluorescence dequenching; at 10 µM; hits give high values;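 also: 0% = DMSO control wells and 100% = blanks with heterologous ssDNA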
Sequence (Q06609 whole entry, looked up): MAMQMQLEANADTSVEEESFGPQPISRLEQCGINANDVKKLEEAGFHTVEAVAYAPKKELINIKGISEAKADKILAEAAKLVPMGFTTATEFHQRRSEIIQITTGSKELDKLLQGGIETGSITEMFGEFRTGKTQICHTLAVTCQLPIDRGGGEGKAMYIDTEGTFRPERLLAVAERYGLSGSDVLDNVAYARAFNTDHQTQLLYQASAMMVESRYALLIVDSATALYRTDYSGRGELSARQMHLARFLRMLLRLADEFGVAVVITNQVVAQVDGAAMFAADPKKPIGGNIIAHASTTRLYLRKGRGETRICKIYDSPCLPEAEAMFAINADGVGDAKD
Summary of the method: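 Test system: preformed human Rad51 ssDNA filaments; also added: Donor/quencher-labelled 47-bp dsDNA substrate; doses: 10 µM final, single point; times: 37 °C 15-min filament assembly, 30-min compound preincubation, 15-min exchange; detection: FRET fluorescence dequenching, excitation 485 nm, emission 520 nm; read-out basis: Fluorescence-based percent inhibition, control- and blank-normalised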

inhibition, active:
CCN(CC)CCOc1ccc2c(c1)C(=NNC(=O)c1ccccn1)c1cc(OCCN(CC)CC)ccc1-2 99%, Cc1ccc(C(=O)COc2cccc(NC(=O)c3ccco3)c2)cc1 89.3%, CCSC1=NCCN1C(=O)c1ccc(S(=O)(=O)N(CC)CC)cc1 40.5%, CC(C)CC(=O)N/C(N)=N/c1nc2ccccc2s1 82.8%

inhibition, inactive:
O=C(Cn1cnc2ccccc2c1=O)Nc1cccc(S(=O)(=O)N2CCCCC2)c1 11.5%, CCOc1cc(NC(=O)c2ccccn2)c(OCC)cc1NC(=O)c1ccc(OC)cc1 0.44%, Fc1ccc(-c2csc(-c3ccc(C4SCCS4)cc3)n2)cc1F 1.29%, O=[N+]([O-])c1ccc2c(c1)C(O)n1nc(-c3ccccc3)nc1S2 (stereo not given) 0.18%, COc1ccc(Cc2nnc(NS(=O)(=O)Cc3ccccc3)s2)cc1 -0.75%, Nc1ccccc1C(=O)NC1CCCCNC1=O (stereo not given) 11.6%, O=S(=O)(c1cccc(-c2nnc3n2CCCCC3)c1)N1CCOCC1 6.72%, COc1ccc(/C=N/n2nnnc2N)cc1OC -13.6%, COc1ccccc1Cn1c(CO)nc2ccccc21 -28.4%, CC(C)(C)n1cnnc1Sc1ccc([N+](=O)[O-])cn1 25.8%, OC(CNCc1ccc2c(c1)OCO2)COc1ccccc1 (stereo not given) 1.14%, CCC(CC)c1nnc(NC(=O)c2nn(C)c(=O)c3ccccc23)s1 6.66%, OCC[C@H]1C[C@H](O)[C@@H](O)[C@]2(CCCCO2)O1 -1.38%, CCC(C)(C)NC(=O)C(c1ccc(O)cc1)N(C(=O)Cn1nnc2ccccc21)c1ccc(NC(C)=O)cc1 (stereo not given) -8.67%, O=[N+]([O-])c1cc([N+](=O)[O-])c2cccnc2c1O 5.92%, Cc1nc2cc(NC(=O)Nc3cccc(F)c3)ccc2n1C 2.24%, Fc1ccccc1/C=N/n1c(-c2cccnc2)n[nH]c1=S 5.39%, CCc1nc(NCCO)c(C#N)c2c1CCCC2 18.4%, Nc1ccccc1SC(C[N+](=O)[O-])c1ccccc1 (stereo not given) 14.8%, O=C(Nc1cccc2c1N(C(=O)c1ccco1)CCC2)c1ccco1 15.4%, Cc1cccn2c(CNCC(C)Oc3cccnc3)c(C(=O)N3CCOCC3)nc12 (stereo not given) -2.58%, Nc1scc[n+]1Cc1cccc2cccnc12 9.86%, Cc1cc(C)nc(Nc2n[nH]c(-c3ccccc3N)n2)n1 22.9%, CNC1(c2nnnn2-c2c(C)cccc2C)CCOC(C)(C)C1 (stereo not given) 5.82%, CN(C)S(=O)(=O)c1ccc(C(=O)NCC(C)(C)N2CCOCC2)cc1 -11.7%, Cc1ccc(C(=O)NNC2=Nc3cc([N+](=O)[O-])ccc3OC2)cc1 3.01%, CC12CN3CCN(CC(C3)/C1=N\NC(=O)c1ccccc1N)C2 -2.47%, CC(C)CC(=O)NC(=S)NCc1ccccc1 1.47%, COC(=O)c1ccc(COc2cc([N+](=O)[O-])cc3cccnc23)cc1 -2.29%, O=[N+]([O-])c1ccc(N/N=C/c2ccccc2)cc1 -5.09%, O=C(NCCN1CCOCC1)c1ccc2c(c1)N(Cc1ccc(Cl)cc1)CCS2 22.5%, CC(=O)N/C(=C\c1ccc(F)cc1)C(=O)NC(Cc1ccccc1)C(=O)O (stereo not given) 5.67%, Cn1cnc(S(=O)(=O)Nc2ccc3c(c2)OCCO3)c1 10.8%, O=S(=O)(c1ccccc1)N1CN(Cc2ccc(F)cc2)c2nc3ccccc3nc21 7.4%, NS(=O)(=O)c1ccc(CNC(=O)c2cnccn2)cc1 7.99%, NNC(=O)c1cccc(COCC(F)(F)C(F)F)c1 8.15%, O=C1N[C@H](Cc2ccccc2)C(=O)N[C@H]1Cc1cn(S(=O)(=O)c2ccccc2)c2ccccc12 -3.92%, CCC(=O)NC(=Nc1nc2ccccc2s1)NC(=O)CC -4.35%, COc1ccc(Cn2c(O)c(/C=C3/C=CC=N3)c(=O)[nH]c2=O)cc1 -6.92%, COC(=O)[C@H](CC(C)C)NC(=O)N1CCCCC1C (stereo not given in full) -6.96%, O=C(O)CC12CC3CC(C1)CC(n1ncc(NCc4ccc(F)cc4)c(Cl)c1=O)(C3)C2 -1.62%, Cc1ccsc1/C=N/NC(=O)Cc1cc(=O)[nH][nH]1 16.7%, CCCc1ccc(C(=O)[C@@H]2[C@@H](C(C)=O)N3c4ccc(F)cc4C=C[C@@H]3[C@@]23C(=O)Nc2ccccc23)cc1 10.1%, COc1cccc(Nc2nc(N)c([N+](=O)[O-])c(NCc3ccco3)n2)c1 1.8%, FC(F)(F)c1cccc(-c2nc(COc3ccc(Cl)cc3Cl)no2)c1 4.51%, CSc1sc(C(=O)NNC(=O)c2ccc(Cl)cc2)c2c1C=CCC2 -9.57%, Cc1ccc(CNC(=O)c2ccc3c(c2)S(=O)(=O)c2ccccc2C3=O)cc1 3.71%, Cc1c(NC(=O)CN2C(=O)C(=O)N(Cc3ccccc3)C2=O)c(=O)n(-c2ccccc2)n1C 1.05%, O=C(C1=C(O)C(=O)N(CCOCCO)C1c1ccccn1)c1cccs1 (stereo not given) 21.9%, CCCN(CCC)S(=O)(=O)c1ccc(C(=O)N2CC3CCC(CC3)C2)cc1 4.87%, O=C1NNC(c2ccccc2)=N/C1=C\c1ccc(Cl)cc1 -17%, CCOC(=O)c1ccc(S(=O)(=O)N(CCO)Cc2cc3cc(OC)c(OC)cc3[nH]c2=O)cc1 -11%, CC(C)CCN1NC2(CCC(C)CC2)NC1=S (stereo not given) 7.9%, COC(=O)[C@H](Cc1ccccc1)NC(=O)Nc1ccc(OC)cc1 7.38%, Cn1nccc1NS(=O)(=O)c1ccc(F)cc1 -8.74%, O=C(NNC(=O)c1csc(-c2cccnc2)n1)Nc1ccc(Cl)cc1 -5.17%, CCn1c(=O)c2cc(C(=O)Nc3cccc(C(C)=O)c3)sc2c2ccccc21 -1.26%, O=C(Cc1cccc2ccccc12)NNC(=O)Nc1ccc(Cl)cc1 18.3%, CCOC(=O)COc1nc(C)cc(C(F)(F)F)c1C#N -33.8%, Cc1cc(N)n(-c2ccc(S(=O)(=O)N3CCCC3)cc2[N+](=O)[O-])n1 4.97%, COc1ccc(CN2CCOC2=O)cc1OC -3.27%, Cn1c2c(c(=O)n(C)c1=O)C(c1cccc(F)c1)C(C#N)=C(N)O2 (stereo not given) 1.62%, COc1ccc2nc(NC(=O)NC3CCCCC3)sc2c1 -16.2%, CCn1c(SCC(=O)Nc2sc(C)c(C)c2C#N)nnc1C1CC1 -26.7%, COc1cc(OC)c(OC)cc1/C=N/Nc1ncnc2c1[nH]c1ccc(C)cc12 -8.84%, CC(C)S(=O)(=O)c1csc(NC(=O)Nc2ccc(Cl)cc2)c1Cl -3.14%, CCn1c(CN2C(=O)CSc3ccccc32)n[nH]c1=S 3.47%, CCNc1nc(NCC)nc(N/N=C/c2ccc(O)c(OC)c2)n1 5.6%, COC(=O)C1=C[C@@H](C(=O)OC)[C@@H]2C3=C(C(=O)[C@]2(C)NC(=O)c2ccccc2)[C@H](C)n2c(=O)n(C)c(=O)n2[C@@H]3C1 -1.64%, O=S(=O)(Cc1noc(-c2ccc(OC(F)(F)F)cc2)n1)c1ccc(F)cc1 -2.58%, COc1ccc(CCNC2=C(Cl)C(=O)N(Cc3ccccc3)C2=O)cc1OC 8.51%, CC1Cc2ccccc2N1CC(=O)Nc1ccc(S(N)(=O)=O)cc1 (stereo not given) -6.22%, COc1ccc(CCNC2=CC(=O)CC(C)(C)C2)cc1 3.57%, S=c1nc2ccccc2c2nc(-c3cccnc3)[nH]n12 1.9%, CCNC(=S)N1CCN(CCN=CC2=C(O)CC(C)(C)CC2=O)CC1 16.2%, CCCc1c(C(=O)Nc2ccc(F)cc2)cnn1-c1ccccc1 -9.46%, N#CC1=C(N)Oc2c(ccc3cccnc23)C1c1ccncc1 (stereo not given) 12.7%, COCc1cc(=O)[nH]c(-c2ccc(C(F)(F)F)cc2)n1 7.88%, Cc1nc2nc(SCC(=O)c3ccccc3)[nH]c2cc1Br -17.9%, C/C(Cc1ccccc1)=N\NC(=O)CNC(=O)c1ccccc1Cl 11.3%, O=C1/C(=C/c2coc3ccc(O)cc3c2=O)SC(=S)N1c1ccccc1 -16.3%, CC(=O)OCCOCn1cnn2c(=O)c(Br)c(C)nc12 1.73%, N#Cc1c(NCCO)ccc([N+](=O)[O-])c1NCCO 16.9%, Cn1c(=O)c2c(-c3cccc(Br)c3)c(C#N)c(N)nc2n(C)c1=O 4.26%, NC(=O)c1ccc(-c2csnn2)cc1 9.52%, CCCSc1ncccc1C(=O)O 14.8%, Cc1cc(N2CCN(c3ccccc3)CC2)nc(N2CCOCC2)n1 26.8%, Cc1ccc(-c2nc(SCC(=O)Nc3ccccc3OC(F)F)c3c(C)c(C(=O)O)sc3n2)cc1 -23.3%, Cc1cc(C(=O)OCC(=O)Nc2nccs2)c2ccccc2n1 -4.52%, CC(=O)c1ccc(NC(=O)C2CC(=O)Nc3nc4ccccc4n32)cc1 (stereo not given) -1.17%, COC(=O)c1ccc(C(NC(=O)OCc2ccccc2)/C(F)=C/[C@@H](C)C(=O)O)cc1 (stereo not given in full) -2.27%
